Source: ChEMBL document CHEMBL1124060, “2-Ethynylbenzenealkanamines. A new class of calcium entry blockers” (1988)

Columns and labels:
Type in all cases: functional
[1] = organism: Cavia porcellus; test: Concentration needed to achieve a 75% increase in coronary blood flow in 'Langendorff', guinea pig heart (in vitro Negative inotropic potency)
In short: (§1)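 Isolated Langendorff-perfused guinea pig hearts infused with a range of drug concentrations; force (g), rate (beats/min) and coronary flow (mL/min) recorded. A linear regression of percent-control flow gives C175, the micromolar concentration raising flow to 175% of control, reported only if within the tested range. Raw data analysed by paired t tests.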

[2] = organism: Cavia porcellus; test: Concentration needed to elicit a 75% increase beyond control in coronary flow in ''Langendorff'', guinea pig heart (in vitro); in short: as §1
[3] = organism: Cavia porcellus; test: Concentration needed to achieve a 75% increase in coronary blood flow in 'Langendorff', guinea pig heart (in vitro negative inotropic activity); in short: as §1
[4] = tested on: Rattus norvegicus; test: Ability to lower blood pressure in the spontaneously hypertensive rat (SHR) at 3 mg/kg (p.o.); settings: route oral
In short: (§2)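 Spontaneously hypertensive rats dosed orally at the stated dose; read-out is the maximum fall in blood pressure (mmHg), with significance shown as P.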

[5] = tested on: Rattus norvegicus; test: Ability to lower blood pressure in the spontaneously hypertensive rat (SHR) at 10 mg/kg (p.o.); settings: route oral; in short: as §2
[6] = tested on: Rattus norvegicus; test: Ability to lower blood pressure in the spontaneously hypertensive rat (SHR) at 30 mg/kg (p.o.); settings: route oral
In short: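 Spontaneously hypertensive rats were given a single oral dose of the compound. The read-out was the maximum fall in blood pressure, in mmHg, after that dose. A P value for significance was reported with each value.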

[7] = organism: Oryctolagus cuniculus; test: In vitro inhibition of development of isometric tension, in response to norepinephrine (NE, 10 uM) in rabbit aorta
In short: (§3)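 Test compounds at 10 μM; tension and calcium influx each expressed as % change from control, measured against KCl ([…]) or NE (10 μM) stimulus.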

[8] = organism: Oryctolagus cuniculus; test: Inhibition of [Ca2+] influx in response to a stimulus of KCL (60 uM); in short: as §3
[9] = organism: Oryctolagus cuniculus; test: Inhibition of [Ca2+] influx in response to a stimulus of norepinephrine (NE, 10 uM); in short: as §3
[10] = organism: Oryctolagus cuniculus; test: In vitro inhibition of development of isometric tension, in response to KCl (60 uM) in rabbit aorta; in short: as §3

| SMILES | P (Ei) [1] | C175 [2] | Contractile force, % of control [3] | Max fall in blood pressure [4] | Max fall in blood pressure [5] | Max fall in blood pressure [6] | Change [7] | Change [8] | Change [9] | Change [10] | Control [3] |
| --- | --- | --- | --- | --- | --- | --- | --- | --- | --- | --- | --- |
| COc1cccc(CCN(C)C(C)Cc2cc(OC)ccc2C#Cc2ccccc2)c1 (configuration not stated) | 0.21 | 0.0035 µM | 95% | 67 mmHg |  |  |  |  |  |  |  |
| COc1ccc(C#Cc2ccc(C#N)cc2)c(CC(C)N(C)CCc2ccc(OC)c(OC)c2)c1 (configuration not stated) | <0.05 | 0.45 µM | 75% |  | 27 mmHg |  |  |  |  |  |  |
| COc1ccc(C#CCCc2ccccc2)c(CCCN(C)CCc2ccc(OC)c(OC)c2)c1 | >0.5 | 1.25 µM | 100% |  | 12 mmHg |  |  |  |  |  |  |
| CCC#Cc1ccc(OC)cc1CCCN(C)CCc1ccc(OC)c(OC)c1 | <0.05 | 1 µM | 80% |  | 24 mmHg |  |  |  |  |  |  |
| COc1ccc(C#Cc2ccccc2)c(CC(C)N(C)CCCCc2ccccc2)c1 (configuration not stated) | >0.05 | 2.75 µM | 90% |  |  | 74 mmHg |  |  |  |  |  |
| COc1ccc(C#Cc2ccc(C(F)(F)F)cc2)c(CC(C)N(C)CCc2ccc(OC)c(OC)c2)c1 (configuration not stated) | >0.5 | 2 µM | 90% |  |  | 49 mmHg |  |  |  |  |  |
| COc1ccc(C#Cc2ccccc2)c(CC(C)NCCc2ccc(Cl)cc2)c1 (configuration not stated) | <0.05 | >3 µM | >25% |  | 39 mmHg |  |  |  |  |  |  |
| COc1ccc(C#Cc2ccccc2)c(CC(C)NCCc2cccc(Cl)c2Cl)c1 (configuration not stated) | 0.031 | 0.0048 µM | 83% | 45 mmHg |  |  |  |  |  |  |  |
| COc1ccc(CCN(C)C(C)Cc2ccccc2C#Cc2ccccc2)cc1OC (configuration not stated) | >0.05 | 0.2 µM | 90% |  | 13 mmHg |  |  |  |  |  |  |
| CCCCCCN(C)C(C)Cc1cc(OC)ccc1C#Cc1ccccc1 (configuration not stated) |  | >3 µM |  |  | 48 mmHg |  |  |  |  |  |  |
| COc1ccc(C#Cc2ccc(SC)cc2)c(CC(C)N(C)CCc2ccc(OC)c(OC)c2)c1 (configuration not stated) | 0.5 | 0.55 µM | 80% |  |  | 45 mmHg |  |  |  |  |  |
| COc1ccc(C#Cc2ccc(C(C)C)cc2)c(CC(C)N(C)CCc2ccc(OC)c(OC)c2)c1 (configuration not stated) | <0.001 | 4.04 µM | 34% | 13 mmHg |  |  |  |  |  |  |  |
| COc1ccc(C#Cc2ccccc2)c(CC(C)N(C)CCc2ccccc2)c1 (configuration not stated) | >0.5 | 0.5 µM | 115% |  | 43 mmHg |  |  |  |  |  |  |
| COc1ccc(C#Cc2ccc(Cl)cc2)c(CC(C)N(C)CCc2ccc(OC)c(OC)c2)c1 (configuration not stated) | >0.5 | 0.3 µM | 85% |  |  | 46 mmHg |  |  |  |  |  |
| COc1ccc(C#Cc2ccccc2)c(CC(C)NCCc2ccc([N+](=O)[O-])cc2)c1 (configuration not stated) | <0.05 Ei | >3 µM | >66% |  |  | 66 mmHg |  |  |  |  |  |
| COc1ccc(C#Cc2ccccc2)c(CC(C)N(C)Cc2ccc(OC)c(OC)c2)c1 (configuration not stated) | <0.05 | 3 µM | 50% |  | 20 mmHg |  |  |  |  |  |  |
| COc1cccc(CC(C)NCCc2ccc(OC)c(OC)c2)c1 (configuration not stated) |  | >10 µM |  |  |  | 18 mmHg |  |  |  |  |  |
| COc1ccc(C#Cc2ccccc2)c(CCCN(C)C)c1 | >0.5 | 0.3 µM | 110% |  |  | 22 mmHg |  |  |  |  |  |
| COc1ccc(C#Cc2ccccc2)c(CC(C)N(C)CCc2cccc(Cl)c2)c1 (configuration not stated) | 0.53 | 0.005 µM | 95% | 64 mmHg |  |  |  |  |  |  |  |
| COc1ccc(CCN(C)C(C)CCc2cc(F)ccc2C#Cc2ccccc2)cc1OC (configuration not stated) | 0.45 | 0.34 µM | 85% |  |  | 50 mmHg |  |  |  |  |  |

| SMILES | P (Ei) [1] | C175 [2] | Contractile force, % of control [3] | Max fall in blood pressure [4] | Max fall in blood pressure [5] | Max fall in blood pressure [6] | Change [7] | Change [8] | Change [9] | Change [10] | Control [3] |
| --- | --- | --- | --- | --- | --- | --- | --- | --- | --- | --- | --- |
| COc1ccc(C#Cc2ccccc2)c(CC(C)NCCc2cccc3ccccc23)c1 (configuration not stated) | 0.003 | 0.083 µM | 77% |  |  | 48 mmHg |  |  |  |  |  |
| COc1cccc(CCNC(C)Cc2cc(OC)ccc2C#Cc2ccccc2)c1 (configuration not stated) | 0.019 | 0.004 µM | 115% |  | 56 mmHg |  |  |  |  |  |  |
| COc1cc(CCN(C)C(C)Cc2cc(OC)ccc2C#Cc2ccccc2)cc(OC)c1 (configuration not stated) | 0.5 | 0.0025 µM | 100% | 66 mmHg |  |  | -22% | -41% | -10% | -68% |  |
| COc1ccc(C#Cc2ccc(F)cc2)c(CC(C)N(C)CCc2ccc(OC)c(OC)c2)c1 (configuration not stated) | 0.003 | 0.0013 µM | 78% | 43 mmHg |  |  |  |  |  |  |  |
| CCCCN(CCc1ccc(OC)c(OC)c1)C(C)Cc1cc(OC)ccc1C#Cc1ccccc1 (configuration not stated) |  | >3 µM |  |  |  | 49 mmHg |  |  |  |  |  |
| COc1ccc(C#Cc2ccccc2)c(CC(C)N(C)CCCc2ccccc2)c1 (configuration not stated) | >0.5 | 2.5 µM | 95% |  |  | 52 mmHg |  |  |  |  |  |
| COc1ccc(C#Cc2ccccc2)c(CC(C)N(C)CCc2cccc3ccccc23)c1 (configuration not stated) | 0.005 | 0.19 µM | 61% |  |  |  |  |  |  |  |  |
| COc1cc(CCN(C)C(C)CCc2cc(OC)ccc2C#Cc2ccccc2)cc(OC)c1 (configuration not stated) | 0.15 | 0.095 µM | 105% |  |  | 42 mmHg |  |  |  |  |  |
| COc1ccc(C#Cc2ccc(N(C)C)cc2)c(CC(C)N(C)CCc2ccc(OC)c(OC)c2)c1 (configuration not stated) | 0.009 | 0.035 µM | 115% | 69 mmHg |  |  |  |  |  |  |  |
| COc1ccc(C#Cc2ccccc2)c(CC(C)NCCc2cccc(Cl)c2)c1 (configuration not stated) | 0.007 | 0.03 µM | 85% | 52 mmHg |  |  |  |  |  |  |  |
| COc1ccc(C#Cc2ccccc2)c(CC(C)N(C)CCc2cccc(Cl)c2Cl)c1 (configuration not stated) | 0.007 | 0.015 µM | 58% | 111 mmHg |  |  |  |  |  |  |  |
| COc1ccc(C#Cc2ccccc2)c(CCC(C)N(C)CCc2ccc(OC)c(OC)c2)c1 (configuration not stated) | 0.055 | 0.025 µM | 135% |  |  | 40 mmHg | -47% | -42% | -34% | -71% |  |
| COc1ccc(C#Cc2ccccc2)c(CC(C)NCCc2ccc(Cl)c(Cl)c2)c1 (configuration not stated) | 0.205 | 0.006 µM | 115% | 43 mmHg |  |  | -5% | -21% | -23% | -20% |  |
| COc1ccc(C#Cc2ccccc2)c(CC(C)NCCc2ccc(OC)c(OC)c2)c1 (configuration not stated) | >0.5 | 0.027 µM | 95% | 37 mmHg |  |  | -45% | -46% | -27% | -68% |  |
| COc1ccc(C#Cc2ccccc2)c(CCC(C)NCCc2ccc(OC)c(OC)c2)c1 (configuration not stated) | 0.001 | 0.07 µM | 123% |  |  | 20 mmHg |  |  |  |  |  |
| COc1cc(CCNC(C)CCc2cc(OC)ccc2C#Cc2ccccc2)cc(OC)c1 (configuration not stated) | 0.045 | 2.1 µM | 87% |  |  | 34 mmHg |  |  |  |  |  |
| COc1ccc(C#Cc2ccccc2)c(CCN(C)C)c1 | >0.05 | 3 µM |  |  |  | 18 mmHg |  |  |  |  | 90% |
| COc1ccc([C@@H]2Sc3ccccc3N(CCN(C)C)C(=O)[C@@H]2OC(C)=O)cc1 [DILTIAZEM] | >0.05 | 0.18 µM | 90% |  |  | 48 mmHg | -8% | -18% | -37% | -84% |  |
| COC(=O)C1=C(C)NC(C)=C(C(=O)OC)C1c1ccccc1[N+](=O)[O-] [NIFEDIPINE] | 0.014 | 0.013 µM | 85% |  | 52 mmHg |  |  |  |  |  |  |
| COc1ccc(CCN(C)CCCC(C#N)(c2ccc(OC)c(OC)c2)C(C)C)cc1OC (configuration not stated) [VERAPAMIL] | <0.001 | 0.1 µM | 35% |  |  | 67 mmHg | -18% | -30% | -22% | -89% |  |
